What was measured:
Dihydrofolate reductase = molecular target: T1, Dihydrofolate reductase (Bos taurus, UniProt P00376); assay: Inhibition of bovine liver DHFR preincubated for 2 mins followed by addition of FH2 as substrate and NADPH
T1 sequence (P00376 whole entry): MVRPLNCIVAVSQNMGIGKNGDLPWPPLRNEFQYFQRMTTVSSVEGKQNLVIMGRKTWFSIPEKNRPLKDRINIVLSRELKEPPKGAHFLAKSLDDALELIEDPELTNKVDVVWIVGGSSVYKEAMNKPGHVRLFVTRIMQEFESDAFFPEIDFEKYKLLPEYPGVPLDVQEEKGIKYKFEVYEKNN

[1] = Growth inhibition of human K562 cells at 10 uM after 48 hrs by SRB assay relative to control; assay type: functional; settings: K562, 48 h, read-out: GI
Method in brief: (§1)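 NCI 60-cell-line panel, nine tumor subpanels; compounds tested at a single dose of 10 μM in the primary screen.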

[2] = Growth inhibition of human NCI-H23 cells at 10 uM after 48 hrs by SRB assay relative to control; assay type: functional; settings: NCI-H23, 48 h, read-out: GI; method in brief: as §1
[3] = Growth inhibition of human NCI-322M cells at 10 uM after 48 hrs by SRB assay relative to control; assay type: functional; settings: read-out: GI; method in brief: as §1
[4] = Growth inhibition of human NCI-H460 cells at 10 uM after 48 hrs by SRB assay relative to control; assay type: functional; settings: NCI-H460, 48 h, read-out: GI; method in brief: as §1
[5] = Growth inhibition of human HCC2998 cells at 10 uM after 48 hrs by SRB assay relative to control; assay type: functional; settings: HCC 2998, 48 h, read-out: GI; method in brief: as §1
[6] = Growth inhibition of human HCT116 cells at 10 uM after 48 hrs by SRB assay relative to control; assay type: functional; settings: HCT-116, 48 h, read-out: GI; method in brief: as §1
[7] = Growth inhibition of human SW620 cells at 10 uM after 48 hrs by SRB assay relative to control; assay type: functional; settings: SW-620, 48 h, read-out: GI
Method in brief: (§2)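 Primary screen across the full NCI 60 human tumour cell line panel, which covers nine tumour subpanels. A single dose of 10 μM was applied to each line, and growth was recorded for each cell line.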

[8] = Growth inhibition of human SF539 cells at 10 uM after 48 hrs by SRB assay relative to control; assay type: functional; settings: SF-539, 48 h, read-out: GI; method in brief: as §1
[9] = Growth inhibition of human U251 cells at 10 uM after 48 hrs by SRB assay relative to control; assay type: functional; settings: U-251, 48 h, read-out: GI; method in brief: as §2
[10] = Growth inhibition of human LOXIMVI cells at 10 uM after 48 hrs by SRB assay relative to control; assay type: functional; settings: LOX IMVI, read-out: GI; method in brief: as §1
[11] = Growth inhibition of human MALME-3M cells at 10 uM after 48 hrs by SRB assay relative to control; assay type: functional; settings: read-out: GI; method in brief: as §1
[12] = Growth inhibition of human SK-MEL-2 cells at 10 uM after 48 hrs by SRB assay relative to control; assay type: functional; settings: SK-MEL-2, 48 h, read-out: GI; method in brief: as §2
[13] = Growth inhibition of human SK-MEL-28 cells at 10 uM after 48 hrs by SRB assay relative to control; assay type: functional; settings: SK-MEL-28, 48 h, read-out: GI; method in brief: as §2
[14] = Growth inhibition of human UACC257 cells at 10 uM after 48 hrs by SRB assay relative to control; assay type: functional; settings: UACC-257, 48 h, read-out: GI; method in brief: as §2
[15] = Growth inhibition of human UACC62 cells at 10 uM after 48 hrs by SRB assay relative to control; assay type: functional; settings: UACC-62, 48 h, read-out: GI; method in brief: as §2
[16] = Growth inhibition of human OVCAR3 cells at 10 uM after 48 hrs by SRB assay relative to control; assay type: functional; settings: OVCAR-3, 48 h, read-out: GI; method in brief: as §1
[17] = Growth inhibition of human NCI/ADR-RES cells at 10 uM after 48 hrs by SRB assay relative to control; assay type: functional; settings: read-out: GI; method in brief: as §1
[18] = Growth inhibition of human A498 cells at 10 uM after 48 hrs by SRB assay relative to control; assay type: functional; settings: A498, 48 h, read-out: GI; method in brief: as §1
[19] = Growth inhibition of human ACHN cells at 10 uM after 48 hrs by SRB assay relative to control; assay type: functional; settings: read-out: GI; method in brief: as §1
[20] = Growth inhibition of human Caki1 cells at 10 uM after 48 hrs by SRB assay relative to control; assay type: functional; settings: CAKI-1, 48 h, read-out: GI; method in brief: as §1
[21] = Growth inhibition of human RXF393 cells at 10 uM after 48 hrs by SRB assay relative to control; assay type: functional; settings: RXF 393, 48 h, read-out: GI; method in brief: as §1
[22] = Growth inhibition of human SN12C cells at 10 uM after 48 hrs by SRB assay relative to control; assay type: functional; settings: read-out: GI; method in brief: as §2
[23] = Growth inhibition of human PC3 cells at 10 uM after 48 hrs by SRB assay relative to control; assay type: functional; settings: PC-3, 48 h, read-out: GI; method in brief: as §1
[24] = Growth inhibition of human Hs 578T cells at 10 uM after 48 hrs by SRB assay relative to control; assay type: functional; settings: read-out: GI; method in brief: as §1
[25] = Growth inhibition of human BT549 cells at 10 uM after 48 hrs by SRB assay relative to control; assay type: functional; settings: BT-549, 48 h, read-out: GI; method in brief: as §1
[26] = Growth inhibition of human T47D cells at 10 uM after 48 hrs by SRB assay relative to control; assay type: functional; settings: read-out: GI; method in brief: as §2
Cancer cell lines [27] = assay: Potency index, ratio of 5-fluorouracil GI50 to compound GI50 for human breast cancer cells; assay type: functional
Method in brief: (§3)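 GI50 for each cell line came from NCI panel testing over a 5-log dose range, with 5-fluorouracil tested alongside as the reference drug. The index relates the 5-fluorouracil GI50 to the compound GI50 within each tumour subpanel.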

Cancer cell lines [28] = assay: Potency index, ratio of 5-fluorouracil GI50 to compound GI50 for human prostate cancer cells; assay type: functional; method in brief: as §3
Melanoma cell = assay: Potency index, ratio of 5-fluorouracil GI50 to compound GI50 for human melanoma cells; assay type: functional; method in brief: as §3
Cancer cell lines [29] = assay: Potency index, ratio of 5-fluorouracil GI50 to compound GI50 for human colon cancer cells; assay type: functional; method in brief: as §3
Cancer cell lines [30] = assay: Potency index, ratio of 5-fluorouracil GI50 to compound GI50 for human non-small cell lung cancer cells; assay type: functional; method in brief: as §3
Leukemia cell = assay: Potency index, ratio of 5-fluorouracil GI50 to compound GI50 for human leukemia cells; assay type: functional; method in brief: as §3
[31] = Growth inhibition of human CNS cancer cells after 48 hrs by SRB assay; assay type: functional; settings: Cancer cell lines
Method in brief: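 Five-log dose range against NCI tumor cell lines, monitoring GI50, TGI and LC50 for each cell line; MG-MID values derived across the panel; 5-fluorouracil positive control.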

[32] = Growth inhibition of human leukemia cells after 48 hrs by SRB assay; assay type: functional; settings: Leukemia cell
Method in brief: (§4)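 Follow-up NCI panel testing over a 5-log dose range for each cell line. GI50, TGI and LC50 were monitored, with 5-fluorouracil run as the positive control. Values are grouped by tumour subpanel.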

[33] = Growth inhibition of human ovarian cancer cells after 48 hrs by SRB assay; assay type: functional; settings: Cancer cell lines; method in brief: as §4

## COc1ccc(-n2c(SCc3cc(OC)c(OC)c(OC)c3)nc3ccc(C)cc3c2=O)cc1
Dihydrofolate reductase
  IC50: 10 µM
[1]
  inhibition of growth at 10 µM: 83.1%
[2]
  inhibition of growth at 10 µM: 30.1%
[3]
  inhibition of growth at 10 µM: 19.7%
[4]
  inhibition of growth at 10 µM: 26.2%
[5]
  inhibition of growth at 10 µM: 24.3%
[6]
  inhibition of growth at 10 µM: 65.1%
[7]
  inhibition of growth at 10 µM: 50.7%
[8]
  inhibition of growth at 10 µM: 22.3%
[9]
  inhibition of growth at 10 µM: 30.9%
[10]
  inhibition of growth at 10 µM: 37%
[11]
  inhibition of growth at 10 µM: 40.4%
[12]
  inhibition of growth at 10 µM: 35.3%
[13]
  inhibition of growth at 10 µM: 26%
[14]
  inhibition of growth at 10 µM: 22.7%
[15]
  inhibition of growth at 10 µM: 43.3%
[16]
  inhibition of growth at 10 µM: 40.1%
[17]
  inhibition of growth at 10 µM: 54.2%
[18]
  inhibition of growth at 10 µM: 62%
[19]
  inhibition of growth at 10 µM: 33.3%
[20]
  inhibition of growth at 10 µM: 45.8%
[21]
  inhibition of growth at 10 µM: 47.2%
[22]
  inhibition of growth at 10 µM: 17.8%
[23]
  inhibition of growth at 10 µM: 25%
[24]
  inhibition of growth at 10 µM: 22.3%
[25]
  inhibition of growth at 10 µM: 28.6%
[26]
  inhibition of growth at 10 µM: 32.2%
Cancer cell lines [27]
  RatioGI50: 2 - 10
Cancer cell lines [28]
  RatioGI50: 2 - 10
Melanoma cell
  RatioGI50: 2 - 10
Cancer cell lines [29]
  RatioGI50: 2 - 10
Cancer cell lines [30]
  RatioGI50: 2 - 10
Leukemia cell
  RatioGI50: 2 - 10
[31]
  GI50: 30.9 µM
  LC50 (lethal concentration, 50% net cell kill): > 100 µM
  TGI: > 100 µM
[32]
  GI50: 3.4 µM
  TGI: 90.2 µM
[32]; read-out: LC50 (the source's name)
  CC50: > 100 µM
[33]
  GI50: 46.9 µM
  LC50 (50% lethal concentration): > 100 µM

Source: ChEMBL document CHEMBL3860041, “Synthesis, biological evaluation and molecular modeling study of some new methoxylated 2-benzylthio-quinazoline-4(3H)-ones as nonclassical antifolates” (Bioorg Med Chem Lett, 2016)
